What was measured:
Cytochrome P450 1A2 = molecular target: T1, Cytochrome P450 1A2 (Homo sapiens, UniProt P05177); assay: Inhibition of CYP1A2 using CEC as substrate; assay type: ADME
T1 sequence (P05177 whole entry): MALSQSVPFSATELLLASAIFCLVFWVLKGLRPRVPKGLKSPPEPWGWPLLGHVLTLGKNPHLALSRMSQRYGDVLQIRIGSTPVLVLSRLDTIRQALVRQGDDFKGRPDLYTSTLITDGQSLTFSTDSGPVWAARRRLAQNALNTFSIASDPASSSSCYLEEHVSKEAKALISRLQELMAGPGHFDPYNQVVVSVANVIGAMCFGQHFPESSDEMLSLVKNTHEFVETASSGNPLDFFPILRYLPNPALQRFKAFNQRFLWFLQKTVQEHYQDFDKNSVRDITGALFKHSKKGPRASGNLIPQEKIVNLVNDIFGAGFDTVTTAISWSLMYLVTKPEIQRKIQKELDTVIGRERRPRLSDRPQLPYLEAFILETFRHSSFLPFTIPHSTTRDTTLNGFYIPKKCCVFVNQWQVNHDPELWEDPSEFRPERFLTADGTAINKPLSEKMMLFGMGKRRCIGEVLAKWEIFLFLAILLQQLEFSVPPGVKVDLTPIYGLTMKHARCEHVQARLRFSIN
Summary of the method: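 Human CYP450 inhibition was measured with isoform-specific fluorogenic probe substrates: CEC for 1A2 and 2C19, MFC for 2C9, AMMC for 2D6. Incubation was at 37 °C with an NADPH-regenerating system in 384-well format. Metabolite was quantified by fluorescence, and IC50 was obtained by curve fitting.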

Tumour [1] = assay: Cmax in tumor of RT112/luc1 cells implanted athymic nude mouse at 5 mg/kg, iv by LC/MS/MS analysis; assay type: ADME, organism-based, Neoplasm; set-up: dose 5 mg/kg, route intravenous; settings: in vivo
Summary of the method: (§1)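 Female athymic nude mice carried subcutaneous RT112/luc1 tumors (5×10^6 cells, 50% Matrigel; about 300–400 mm3). Dosing was either 5 mg/kg iv by tail vein in NMP/PEG200 (1:9) or 20 mg/kg oral suspension in PEG300/D5W (2:1). Groups of mice (n = 4) were sacrificed at 0.083–24 h. Plasma and tumor levels were measured by LC-MS/MS (LOQ 5 ng/mL, 10 ng/g).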

[2] = Half life in plasma of RT112/luc1 cells implanted athymic nude mouse at 5 mg/kg, iv by LC/MS/MS analysis; assay type: ADME, organism-based; set-up: dose 5 mg/kg, route intravenous; summary of the method: as §1
[3] = Half life in plasma of RT112/luc1 cells implanted athymic nude mouse at 20 mg/kg, po by LC/MS/MS analysis; assay type: ADME, organism-based; set-up: dose 20 mg/kg, route oral
Summary of the method: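 Female athymic nude mice carried subcutaneous RT112/luc1 tumors (5 × 10^6 cells in HBSS with 50% Matrigel, right flank; about 300–400 mm3). Dosed by oral gavage at 20 mg/kg as a suspension in PEG300/D5W (2:1, v/v). Groups (n = 4) were sacrificed at 0.083–24 h.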

Rattus norvegicus = assay: Dose normalized AUC in Wistar rat at 5 mg/kg, iv by LC-MS/MS analysis; assay type: ADME, organism-based; set-up: dose 5 mg/kg, route intravenous; settings: in vivo
Summary of the method: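 Female Wistar rats received either an iv femoral-vein dose of 5 mg/kg in NMP/PEG200 (1:9) or an oral dose of monophosphate salt at 10 mg/kg (free base) in acetate buffer pH 4.6/PEG300. Plasma was sampled by sublingual bleeding at 0.083–24 h (n = 4 staggered, or n = 3–4 serial). Plasma levels were measured by LC-MS/MS (LOQ 10 ng/mL).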

[4] = Apparent terminal half life in Wistar rat at 10 mg/kg, po by LC-MS/MS analysis; assay type: ADME, organism-based; set-up: dose 10 mg/kg, route oral; settings: in vivo, read-out: t1/2 lambda z (converted)
Summary of the method: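 Female Wistar rats. IV: 5 mg/kg into the femoral vein as a solution in NMP/PEG200 (1:9, v/v). Oral: monophosphate salt at 10 mg/kg (free base equivalents) as a solution in acetic acid–acetate buffer pH 4.6/PEG300. Plasma was taken by sublingual bleeding at 0.083–24 h, from staggered groups (n = 4) or one sequentially bled group. Assayed by LC-MS/MS (LOQ 10 ng/mL); noncompartmental analysis.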

SW780 = assay: Antiproliferative activity against human SW780 cells overexpressing wild type FGFR3 after 72 hrs; assay type: functional, cell-based; settings: SW780, 72 h
Summary of the method: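 Bladder cancer lines from ATCC or DSMZ were seeded in 96-well plates (RT4, RT112 at 8500 cells/well; others at 5000 cells/well) in growth medium. Compound dilutions or DMSO were added 24 h later and incubated 72 h. Cells were fixed with glutaraldehyde, stained with 0.05% methylene blue and eluted with 3% HCl, then OD650 nm was read.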

[5] = molecular target: MAP kinase-interacting serine/threonine-protein kinase 2 (Homo sapiens, UniProt Q9HBH9); assay: Inhibition of recombinant MNK2
Summary of the method: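 Purified recombinant kinases under optimized conditions, with peptide substrates and ATP at each kinase's Km. Phosphorylation was read out by microfluidic mobility shift, and IC50 values were obtained.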

[6] = molecular target: Serine/threonine-protein kinase PAK 2 (Homo sapiens, UniProt Q13177); assay: Inhibition of recombinant PAK2
Summary of the method: (§2)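 Purified recombinant kinases under optimized conditions with peptide substrates. ATP was set at each kinase's Km. Phosphorylation was read by microfluidic mobility-shift separation of substrate and product; IC50 determined.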

[7] = molecular target: Mitogen-activated protein kinase 14 (Homo sapiens, UniProt Q16539); assay: Inhibition of recombinant p38alpha; summary of the method: as §2
[8] = molecular target: Mitogen-activated protein kinase 12 (Homo sapiens, UniProt P53778); assay: Inhibition of recombinant p38-gamma; summary of the method: as §2
[9] = molecular target: Receptor tyrosine-protein kinase erbB-4 (Homo sapiens, UniProt Q15303); assay: Inhibition of recombinant ERBB4; summary of the method: as §2
[10] = molecular target: Proto-oncogene tyrosine-protein kinase Src (Homo sapiens, UniProt P12931); assay: Inhibition of recombinant SRC
Summary of the method: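 Purified recombinant kinases were tested under optimized conditions with peptide substrates. ATP was set at each kinase's Km. Phosphorylation was read out by microfluidic mobility shift, and IC50 values were determined.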

BaF3 = assay: Antiproliferative activity against mouse wild type BAF3 cells assessed as decrease in cell viability by luminescence-based assay
Summary of the method: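 IL-3-independent BaF3 or BaF3 Tel-TK cells were grown in RPMI-1640 with 10% FBS and seeded at 4250 cells/well in 384-well plates. Compound serially diluted in DMSO was pin-transferred, followed by 48 h at 37 °C, 5% CO2. Viability was read by Bright-Glo luciferase luminescence.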

[11] = molecular target: Phosphatidylinositol 4-kinase beta (Homo sapiens, UniProt Q9UBF8); assay: Inhibition of PI4Kbeta by luminescent kinase assay
Tumour [12] = assay: Drug uptake in tumour of nude Rowett rat bearing human RT112 cells at 8.51 mg/kg, po administered as a single dose after 24 hrs by LC-MS/MS analysis; assay type: ADME, organism-based, Neoplasm, RT-112; set-up: dose 8.51 mg/kg, route oral; settings: in vivo
Summary of the method: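 Nude Rowett rats bearing subcutaneous RT112 tumors (n = 4) received a single gavage of monophosphate salt at 4.25 or 8.51 mg/kg free base in acetate buffer pH 4.6/PEG300. Tumors were collected at intervals after dosing, frozen and homogenized in an equal volume of ice-cold PBS. Compound levels were measured by LC-MS/MS (LOQ 3 ng/mL).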

Sequence of Proto-oncogene tyrosine-protein kinase Src (P12931 2-536 limits assumed): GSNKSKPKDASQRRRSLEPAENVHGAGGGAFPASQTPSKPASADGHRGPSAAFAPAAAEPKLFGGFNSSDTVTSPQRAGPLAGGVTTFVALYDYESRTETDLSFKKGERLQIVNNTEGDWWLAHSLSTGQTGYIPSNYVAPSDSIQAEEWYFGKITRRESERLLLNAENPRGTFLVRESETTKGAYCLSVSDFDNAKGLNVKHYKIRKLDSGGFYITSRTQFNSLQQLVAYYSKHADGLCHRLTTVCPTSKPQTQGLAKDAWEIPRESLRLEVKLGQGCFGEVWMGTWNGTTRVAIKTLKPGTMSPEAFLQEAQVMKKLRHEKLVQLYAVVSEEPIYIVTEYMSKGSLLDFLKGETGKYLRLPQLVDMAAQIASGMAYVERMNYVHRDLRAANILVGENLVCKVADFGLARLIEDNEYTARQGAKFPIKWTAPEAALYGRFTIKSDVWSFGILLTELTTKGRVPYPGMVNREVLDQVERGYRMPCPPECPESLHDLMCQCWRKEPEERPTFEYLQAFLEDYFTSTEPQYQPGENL
Sequence of MAP kinase-interacting serine/threonine-protein kinase 2 (Q9HBH9 whole entry): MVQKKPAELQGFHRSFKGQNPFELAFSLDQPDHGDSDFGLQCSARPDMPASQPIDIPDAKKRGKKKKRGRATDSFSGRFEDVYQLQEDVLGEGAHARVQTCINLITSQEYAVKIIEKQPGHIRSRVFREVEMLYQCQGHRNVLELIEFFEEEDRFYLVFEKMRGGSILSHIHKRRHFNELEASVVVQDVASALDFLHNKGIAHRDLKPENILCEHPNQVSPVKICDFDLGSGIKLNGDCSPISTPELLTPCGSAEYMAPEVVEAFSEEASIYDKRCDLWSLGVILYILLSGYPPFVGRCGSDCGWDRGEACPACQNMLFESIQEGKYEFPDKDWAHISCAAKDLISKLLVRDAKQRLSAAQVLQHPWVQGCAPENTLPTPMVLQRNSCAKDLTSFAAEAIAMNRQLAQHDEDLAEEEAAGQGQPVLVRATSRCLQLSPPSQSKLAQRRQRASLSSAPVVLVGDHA
Sequence of Receptor tyrosine-protein kinase erbB-4 (Q15303 whole entry): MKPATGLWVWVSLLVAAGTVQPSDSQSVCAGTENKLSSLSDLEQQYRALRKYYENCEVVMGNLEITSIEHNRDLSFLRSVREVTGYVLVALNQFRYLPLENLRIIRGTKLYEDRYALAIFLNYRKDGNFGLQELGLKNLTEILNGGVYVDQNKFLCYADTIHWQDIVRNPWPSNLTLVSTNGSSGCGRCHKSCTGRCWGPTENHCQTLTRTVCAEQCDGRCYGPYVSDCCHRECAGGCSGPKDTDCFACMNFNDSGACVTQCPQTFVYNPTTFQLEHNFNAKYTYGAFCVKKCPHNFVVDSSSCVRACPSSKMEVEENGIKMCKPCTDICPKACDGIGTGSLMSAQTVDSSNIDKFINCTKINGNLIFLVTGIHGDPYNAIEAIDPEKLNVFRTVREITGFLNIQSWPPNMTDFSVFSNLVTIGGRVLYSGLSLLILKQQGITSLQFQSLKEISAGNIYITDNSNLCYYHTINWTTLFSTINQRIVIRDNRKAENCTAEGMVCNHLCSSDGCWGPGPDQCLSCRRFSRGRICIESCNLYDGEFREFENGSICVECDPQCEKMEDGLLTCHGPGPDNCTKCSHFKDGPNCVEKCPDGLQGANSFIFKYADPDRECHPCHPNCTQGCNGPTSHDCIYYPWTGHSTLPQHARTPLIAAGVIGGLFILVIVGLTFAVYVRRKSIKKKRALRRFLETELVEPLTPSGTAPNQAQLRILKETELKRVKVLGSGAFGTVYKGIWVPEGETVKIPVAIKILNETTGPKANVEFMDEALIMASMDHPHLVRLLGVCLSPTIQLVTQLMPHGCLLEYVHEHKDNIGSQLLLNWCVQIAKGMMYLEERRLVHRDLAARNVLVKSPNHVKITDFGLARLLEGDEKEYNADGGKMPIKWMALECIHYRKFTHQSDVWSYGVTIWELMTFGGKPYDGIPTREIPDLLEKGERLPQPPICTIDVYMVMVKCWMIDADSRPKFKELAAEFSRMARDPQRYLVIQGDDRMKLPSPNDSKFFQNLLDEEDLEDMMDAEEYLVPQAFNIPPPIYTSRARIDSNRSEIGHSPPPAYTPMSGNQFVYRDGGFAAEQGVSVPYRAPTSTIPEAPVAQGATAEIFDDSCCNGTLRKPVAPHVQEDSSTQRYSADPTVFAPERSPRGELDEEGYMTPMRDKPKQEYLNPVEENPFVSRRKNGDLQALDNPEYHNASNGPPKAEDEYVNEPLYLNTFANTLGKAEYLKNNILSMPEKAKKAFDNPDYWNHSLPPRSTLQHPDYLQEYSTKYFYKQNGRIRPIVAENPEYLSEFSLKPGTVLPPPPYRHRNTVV
Sequence of Mitogen-activated protein kinase 12 (P53778 whole entry): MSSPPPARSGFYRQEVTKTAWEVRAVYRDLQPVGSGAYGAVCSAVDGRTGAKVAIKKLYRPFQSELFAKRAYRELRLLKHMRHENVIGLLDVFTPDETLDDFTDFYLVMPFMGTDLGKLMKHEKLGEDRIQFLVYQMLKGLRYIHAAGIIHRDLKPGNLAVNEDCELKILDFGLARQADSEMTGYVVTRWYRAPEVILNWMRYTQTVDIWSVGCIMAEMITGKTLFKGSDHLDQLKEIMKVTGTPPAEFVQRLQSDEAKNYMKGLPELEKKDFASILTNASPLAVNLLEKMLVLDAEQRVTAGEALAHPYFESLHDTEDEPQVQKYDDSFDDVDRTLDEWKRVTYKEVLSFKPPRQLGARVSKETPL
Sequence of Mitogen-activated protein kinase 14 (Q16539 whole entry): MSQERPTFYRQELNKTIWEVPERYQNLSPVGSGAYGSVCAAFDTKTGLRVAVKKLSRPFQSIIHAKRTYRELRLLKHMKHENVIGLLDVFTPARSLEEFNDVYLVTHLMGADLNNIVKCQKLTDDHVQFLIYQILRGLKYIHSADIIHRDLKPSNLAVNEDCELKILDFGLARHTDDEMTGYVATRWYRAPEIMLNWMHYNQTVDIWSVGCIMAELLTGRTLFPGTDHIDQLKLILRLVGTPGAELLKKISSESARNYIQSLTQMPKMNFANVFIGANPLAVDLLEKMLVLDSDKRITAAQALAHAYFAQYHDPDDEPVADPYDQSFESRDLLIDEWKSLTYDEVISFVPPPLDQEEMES
Sequence of Serine/threonine-protein kinase PAK 2 (Q13177 whole entry): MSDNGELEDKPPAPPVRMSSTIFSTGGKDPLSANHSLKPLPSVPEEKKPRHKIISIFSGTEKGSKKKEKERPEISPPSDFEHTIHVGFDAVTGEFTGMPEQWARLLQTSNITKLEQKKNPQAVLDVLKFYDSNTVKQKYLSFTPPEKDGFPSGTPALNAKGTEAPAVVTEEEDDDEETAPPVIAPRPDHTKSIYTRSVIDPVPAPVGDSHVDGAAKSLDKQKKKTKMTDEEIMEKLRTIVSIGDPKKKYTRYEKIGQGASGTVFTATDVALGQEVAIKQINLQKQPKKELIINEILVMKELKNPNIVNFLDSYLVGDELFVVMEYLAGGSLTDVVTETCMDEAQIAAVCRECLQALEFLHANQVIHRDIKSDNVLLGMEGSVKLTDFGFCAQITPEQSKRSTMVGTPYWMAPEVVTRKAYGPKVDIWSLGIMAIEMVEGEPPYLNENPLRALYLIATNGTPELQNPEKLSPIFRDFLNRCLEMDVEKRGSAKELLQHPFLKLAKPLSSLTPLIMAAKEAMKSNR
Sequence of Phosphatidylinositol 4-kinase beta (Q9UBF8 whole entry): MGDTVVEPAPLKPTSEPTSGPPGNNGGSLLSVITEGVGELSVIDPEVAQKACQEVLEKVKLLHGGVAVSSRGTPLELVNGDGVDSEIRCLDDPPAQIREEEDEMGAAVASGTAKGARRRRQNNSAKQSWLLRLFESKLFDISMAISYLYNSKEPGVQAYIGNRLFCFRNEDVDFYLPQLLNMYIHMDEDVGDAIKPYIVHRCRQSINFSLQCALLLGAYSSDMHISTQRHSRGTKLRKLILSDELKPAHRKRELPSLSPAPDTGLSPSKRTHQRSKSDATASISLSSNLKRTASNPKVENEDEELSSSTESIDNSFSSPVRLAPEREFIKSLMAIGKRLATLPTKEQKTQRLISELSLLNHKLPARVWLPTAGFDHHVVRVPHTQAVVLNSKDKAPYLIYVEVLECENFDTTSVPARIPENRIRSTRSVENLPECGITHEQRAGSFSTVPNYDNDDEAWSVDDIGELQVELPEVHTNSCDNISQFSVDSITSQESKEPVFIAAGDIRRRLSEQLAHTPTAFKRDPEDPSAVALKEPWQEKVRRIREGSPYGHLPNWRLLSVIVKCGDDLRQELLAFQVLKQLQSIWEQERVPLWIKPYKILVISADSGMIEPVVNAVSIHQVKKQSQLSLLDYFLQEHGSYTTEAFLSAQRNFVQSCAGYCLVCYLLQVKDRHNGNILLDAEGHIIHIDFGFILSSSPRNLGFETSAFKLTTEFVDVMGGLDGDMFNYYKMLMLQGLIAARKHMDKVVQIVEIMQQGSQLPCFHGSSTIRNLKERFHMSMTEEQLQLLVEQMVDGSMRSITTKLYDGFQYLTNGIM

## CCN1CCN(c2ccc(Nc3cc(N(C)C(=O)Nc4c(Cl)c(OC)cc(OC)c4Cl)ncn3)cc2)CC1.O=P(O)(O)O [INFIGRATINIB PHOSPHATE]
Cytochrome P450 1A2
  IC50: > 10 µM
Tumour [1]
  Cmax: 1.68 nmol/g
[2]
  half-life: 9.3 h
[3]
  half-life: 4.3 h
Rattus norvegicus
  AUC/dose: 0.49 µM·h
[4]
  half-life: 4.8 h
SW780
  IC50: 0.032 µM
[5]
  IC50: > 10 µM
[6]
  IC50: > 10 µM
[7]
  IC50: > 10 µM
[8]
  IC50: > 10 µM
[9]
  IC50: > 10 µM
[10]
  IC50: > 10 µM
BaF3
  IC50: 1.86 µM
[11]
  IC50: > 9 µM
Tumour [12]
  Drug uptake: 0.32 nmol/g

Reference: ChEMBL document CHEMBL1833940, “Discovery of 3-(2,6-dichloro-3,5-dimethoxy-phenyl)-1-{6-[4-(4-ethyl-piperazin-1-yl)-phenylamino]-pyrimidin-4-yl}-1-methyl-urea (NVP-BGJ398), a potent and selective inhibitor of the fibroblast growth factor receptor family of receptor tyrosine kinase” (J Med Chem, 2011)
